Source: ChEMBL document CHEMBL1152843, “Synthesis of new series of 5,6-dihydro-4H-1,2-oxazines via hetero Diels-Alder reaction and evaluation of antimicrobial activity” (2009)
Converted amounts (≈) assume the structure as drawn.

Legend:
Assay type in all cases: functional
Fusarium verticillioides [1] = assay: Antifungal activity against Fusarium moniliforme after 48 hrs by cup diffusion method
Fusarium verticillioides [2] = assay: Antifungal activity against Fusarium moniliforme at 20 ug after 48 hrs by cup diffusion method; settings: for zone of inhibition at 20 µg/disc: read-out: IZ
Outline: (§1)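 Cup diffusion on 9 cm plates seeded with 1 × 10⁶ cfu of fungi, with spores adjusted to at least 1 × 10⁶ cfu/ml in potato dextrose broth. Compound in DMF was placed in 5 mm agar cups and left 1 h to diffuse. Plates were incubated at 28 °C for 48 h and the inhibition zone read in mm. DMF was the negative control.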

Staphylococcus aureus [3] = assay: Antibacterial activity against Staphylococcus aureus MTCC 737 after 24 hrs by cup diffusion method
Pseudomonas aeruginosa [4] = assay: Antibacterial activity against Pseudomonas aeruginosa MTCC 1688 at 20 ug after 24 hrs by cup diffusion method; settings: MTCC 1688, 24 h, read-out: IZ
Outline: (§2)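 Agar cup diffusion. Plates of sterile medium in 9 cm dishes were seeded with 1 × 10⁵ cfu of bacteria, with the suspension adjusted to at least 1 × 10⁵ cfu/ml in nutrient broth. Compound in DMF was placed in 5 mm cups and pre-diffused for 1 h. Plates were incubated at 37 °C for 24 h and the inhibition zone measured in mm. DMF served as negative control.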

Aspergillus flavus [5] = assay: Antifungal activity against Aspergillus flavus after 48 hrs by cup diffusion method
Aspergillus niger [6] = assay: Antifungal activity against Aspergillus niger at 20 ug after 48 hrs by cup diffusion method; settings: read-out: IZ; outline: as §1
Fusarium oxysporum [7] = assay: Antifungal activity against Fusarium oxysporum at 20 ug after 48 hrs by cup diffusion method; settings: for zone of inhibition at 20 µg/disc: read-out: IZ; outline: as §1
Escherichia coli [8] = assay: Antibacterial activity against Escherichia coli MTCC 443 after 24 hrs by cup diffusion method
Fusarium oxysporum [9] = assay: Antifungal activity against Fusarium oxysporum after 48 hrs by cup diffusion method
Aspergillus flavus [10] = assay: Antifungal activity against Aspergillus flavus at 20 ug after 48 hrs by cup diffusion method; settings: for zone of inhibition at 20 µg/disc: read-out: IZ; outline: as §1
Aspergillus niger [11] = assay: Antifungal activity against Aspergillus niger after 48 hrs by cup diffusion method
Klebsiella pneumoniae [12] = assay: Antibacterial activity against Klebsiella pneumoniae […] after 24 hrs by cup diffusion method
Pseudomonas aeruginosa [13] = assay: Antibacterial activity against Pseudomonas aeruginosa MTCC 1688 after 24 hrs by cup diffusion method
Escherichia coli [14] = assay: Antibacterial activity against Escherichia coli MTCC 443 at 20 ug after 24 hrs by cup diffusion method; settings: MTCC 443, 24 h, read-out: IZ; outline: as §2
Staphylococcus aureus [15] = assay: Antibacterial activity against Staphylococcus aureus MTCC 737 at 20 ug after 24 hrs by cup diffusion method; settings: MTCC 737, 24 h, read-out: IZ; outline: as §2
Klebsiella pneumoniae [16] = assay: Antibacterial activity against Klebsiella pneumoniae […] at 20 ug after 24 hrs by cup diffusion method; settings: for zone of inhibition at 20 µg/disc: read-out: IZ; outline: as §2

Compound	MIC (Fusarium verticillioides [1]) [µg/mL]	zone of inhibition at 20 µg/disc (Fusarium verticillioides [2]) [mm]	MIC (Staphylococcus aureus [3]; MTCC 737, 24 h) [µg/mL]	zone of inhibition at 20 µg/disc (Pseudomonas aeruginosa [4]) [mm]	MIC (Aspergillus flavus [5]) [µg/mL]	zone of inhibition at 20 µg/disc (Aspergillus niger [6]) [mm]	zone of inhibition at 20 µg/disc (Fusarium oxysporum [7]) [mm]	MIC (Escherichia coli [8]; MTCC 443, 24 h) [µg/mL]	MIC (Fusarium oxysporum [9]) [µg/mL]	zone of inhibition at 20 µg/disc (Aspergillus flavus [10]) [mm]	MIC (Aspergillus niger [11]) [µg/mL]	MIC (Klebsiella pneumoniae [12]) [µg/mL]	MIC (Pseudomonas aeruginosa [13]; MTCC 1688, 24 h) [µg/mL]	zone of inhibition at 20 µg/disc (Escherichia coli [14]) [mm]	zone of inhibition at 20 µg/disc (Staphylococcus aureus [15]) [mm]	zone of inhibition at 20 µg/disc (Klebsiella pneumoniae [16]) [mm]	also measured
Cc1ccc(C2=NOC(C#N)CC2)cc1C (stereo not drawn)	15 (≈ 70 µM)	15.7	10 (≈ 46.7 µM)	15.2	20 (≈ 93.3 µM)	11.7	21.5	25 (≈ 117 µM)	15 (≈ 70 µM)	12.2	20 (≈ 93.3 µM)	15 (≈ 70 µM)	15 (≈ 70 µM)	15.5	21.5	19.8	
Cc1ccc(C2=NOC(Cc3ccc4c(c3)OCO4)CC2)cc1 (stereo not drawn)	20 (≈ 64.6 µM)	19.5	15 (≈ 48.5 µM)	11.2	15 (≈ 48.5 µM)	15.7	24.5	25 (≈ 80.8 µM)	10 (≈ 32.3 µM)	17.8	20 (≈ 64.6 µM)	20 (≈ 64.6 µM)	20 (≈ 64.6 µM)	10.7	12.8	19.7	
CCOC(=O)C1CCC(c2ccc(OC)cc2)=NO1 (stereo not drawn)	20 (≈ 76 µM)	28	20 (≈ 76 µM)	23.7	10 (≈ 38 µM)	24.2	30.7	35 (≈ 133 µM)	10 (≈ 38 µM)	25.5	15 (≈ 57 µM)	25 (≈ 95 µM)	20 (≈ 76 µM)	24.7	16.7	14.8	
COc1ccc(C2=NOC(Cc3ccc4c(c3)OCO4)CC2)cc1OC (stereo not drawn)	35 (≈ 98.5 µM)	11.2	10 (≈ 28.1 µM)	14.1	40 (≈ 113 µM)	7.75	15.8	25 (≈ 70.3 µM)	30 (≈ 84.4 µM)	8.12	40 (≈ 113 µM)	15 (≈ 42.2 µM)	20 (≈ 56.3 µM)	8.12	16.5	17.5	
Cc1ccc(C2=NOC(C#N)CC2)cc1 (stereo not drawn)	30 (≈ 150 µM)	10.5	15 (≈ 74.9 µM)	12.7	35 (≈ 175 µM)	6.83	13.7	25 (≈ 125 µM)	25 (≈ 125 µM)	7.5	40 (≈ 200 µM)	20 (≈ 99.9 µM)	20 (≈ 99.9 µM)	11.5	23.5	16.7	
COc1ccc(C2=NOC(CCl)CC2)cc1 (stereo not drawn)	15 (≈ 62.6 µM)	25.2	10 (≈ 41.7 µM)	29.5	15 (≈ 62.6 µM)	19.5	29.7	20 (≈ 83.4 µM)	10 (≈ 41.7 µM)	21.7	20 (≈ 83.4 µM)	10 (≈ 41.7 µM)	15 (≈ 62.6 µM)	9.5	14.7	17.7	
NYSTATIN	15				15				20		10						inhibition zone (IZ) (Fusarium verticillioides [2]): 15.6 mm; inhibition zone (IZ) (Fusarium oxysporum [7]): 16.6 mm; inhibition zone (IZ) (Aspergillus flavus [10]): 13.2 mm
GENTAMICIN												15					MIC (Staphylococcus aureus [3]): 15 µg/mL; MIC (Escherichia coli [8]): 20 µg/mL; MIC (Pseudomonas aeruginosa [13]): 15 µg/mL; inhibition zone (IZ) (Klebsiella pneumoniae [16]): 17.5 mm
